Only some compounds are listed: those with a hit (about 2.6% of all), similar ones and a draw of the others.
rCAG binder: binders of r(CAG) RNA repeats, primary screen, biochemical, fluorescence; r(CAG) RNA repeat, TO-PRO-1 dye displacement fluorescence; AID 651821, 2012; inhibition, % at 3 µM; 1.3% of 370,000 active;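 active means inhibition above the plate cutoff, the mean of all test compounds on that plate plus 3 SD, cut at about 35% in these data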;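 further: 0% = DMSO alone and 100% = 100 µM mitoxantrone as full dye displacement; higher means more dye released from RNA so lower well fluorescence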
NadD inh: inhibitors of S. aureus NadD, primary screen, biochemical, colorimetric, uHTS; Nicotinate-nucleotide adenylyltransferase NadD (Staphylococcus aureus N315); purified NadD enzyme, colorimetric absorbance read-out; inhibition, % at 20 µM; 0.78% of 360,000 active; AID 602399, 2012; in the data active means inhibition above about 26%
STEP block: STEP phosphatase inhibitors, primary screen, biochemical, fluorescence intensity, uHTS; Tyrosine-protein phosphatase non-receptor type 5 (Homo sapiens), P54829; recombinant STEP, OMFP fluorogenic substrate; inhibition, % at 20 µM; 0.25% of 360,000 active; AID 588621, 2011;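 active means inhibition at 20 µM, scaled per plate between control wells, above about 37%, limit read from the data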;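 further: 0% = DMSO with enzyme and substrate and 100% = substrate only without enzyme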
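material = STEP tyrosine phosphatase | reagent = fluorogenic phosphatase substrate OMFP at 25 µM final | doses = single compound dose of 20 µM, 1% DMSO final | schedule = 20 min reaction, room temperature, in the dark | measured by = fluorescence, 480/540 nm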
LMPTP inh: LMPTP phosphatase inhibitors, primary screen, biochemical, fluorescence intensity, uHTS | Low molecular weight phosphotyrosine protein phosphatase (Homo sapiens), P24666 | recombinant LMPTP-A, OMFP fluorogenic substrate | inhibition, % at 20 µM | 0.22% of 360,000 active | AID 651560, 2012;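 active means compounds that cut the enzyme signal by at least half of the control window in the single-dose screen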;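 further: plate controls were DMSO wells with enzyme plus substrate for no effect and substrate without enzyme for full effect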
Target sequence (P24666 whole entry, looked up): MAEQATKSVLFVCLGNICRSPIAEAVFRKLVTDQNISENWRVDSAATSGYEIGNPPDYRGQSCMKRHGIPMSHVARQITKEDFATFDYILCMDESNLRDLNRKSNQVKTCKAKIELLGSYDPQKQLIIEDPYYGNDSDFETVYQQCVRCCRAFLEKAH
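material = LMPTP-A | quantity = 0.625 nM enzyme | reagent = OMFP substrate, 400 µM final | buffer or medium = Bis-Tris pH 6.0, DTT, detergent | detection = endpoint fluorescence intensity from OMFP dephosphorylation | dosing = single 20 µM dose | read-out basis = % inhibition relative to no-enzyme and uninhibited control wells | control set = no-enzyme and uninhibited controls | timing = 50 min at room temperature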
Scp1 inh: Scp-1 phosphatase inhibitors, primary screen, biochemical, colorimetric, uHTS; Carboxy-terminal domain RNA polymerase II polypeptide A small phosphatase 1 (Homo …; inhibition, % at 20 µM; Recombinant Scp1, phosphopeptide, malachite green phosphate absorbance; 0.88% of 340,000 active;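 active means inhibition above about 50% at 20 µM, limit read from the data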;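 further: plate controls were DMSO wells with enzyme for no effect and wells lacking enzyme for full effect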
Target sequence (Q9GZU7 76-261 limits assumed): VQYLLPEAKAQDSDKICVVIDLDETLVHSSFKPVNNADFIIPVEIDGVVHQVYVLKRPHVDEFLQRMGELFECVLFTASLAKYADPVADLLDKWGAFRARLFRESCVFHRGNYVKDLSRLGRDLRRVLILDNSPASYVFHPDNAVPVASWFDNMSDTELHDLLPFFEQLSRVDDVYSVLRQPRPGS
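Test system: SCP-1 catalytic domain; Buffer or medium: Acidic Tris acetate buffer with magnesium and detergent; Also added: Phosphorylated 17-residue peptide substrate; Compound: single 20 µM dose, 1% DMSO; Schedule: enzyme reaction 45 min at room temperature, colour 5 min, stabilisation 30 min; Signal: Phosphate-binding colour reagent, absorbance read at 630 nm.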
* = called active by the depositor; / = no result shown.

SMILES	rCAG binder	NadD inh	STEP block	LMPTP inh	Scp1 inh
N#CC1(NC(=O)COC(=O)c2cc(O)c3ccccc3c2O)CCCCC1	/	15	0	2	85*
Cc1ccc(N2CCN(/N=C\c3cccnc3)CC2)cc1	0	/	/	/	/
O=C(/C=C/c1ccncc1)c1ccc(NC(=O)c2ccccc2F)cc1	/	10	14	57*	4
CC(=O)CC[C@H]1CC[C@]2(CCCN(C(=O)c3ccno3)C2)O1	1	/	/	/	/
Cc1ccccc1C(=O)Nc1ccc(C(=O)NNC(=O)CCCOc2ccc(Cl)cc2Cl)cc1	9	4	1	18	28
O=C(CNc1ccc(Cl)c(C(F)(F)F)c1)N1CCN(S(=O)(=O)c2ccccc2)CC1	2	20	2	2	69*
O=C(CSc1nc(-c2ccc(F)cc2)nc2c1Cc1ccccc1O2)Nc1ccc(C(=O)O)cc1	24	5	96*	85*	102*
COc1ccccc1/C=C1\SC(=S)N(CCC(=O)NNC(=O)c2ccccc2O)C1=O	/	32*	0	1	-9
COc1cc(NC(=O)C2CCCN(S(=O)(=O)c3ccccc3[N+](=O)[O-])C2)cc(OC)c1 (stereo not drawn)	11	/	/	/	/
CC(Nc1nc(Nc2ccc(F)cc2)nc(SCC(N)=O)n1)c1ccccc1 (stereo not drawn)	-1	2	-4	2	-6
C[C@H]1Cn2nnc(-c3ccccc3)c2Cn2c3ccccc3c(=O)n21	7	/	/	/	/
O=C(Nc1ccc(Cl)cc1)Nc1nc(-c2ccccc2O)cs1	23	9	0	0	-13
CN(C)c1cccc(C(=O)OCc2cc(=O)oc3cc(O)ccc23)c1	27	10	41*	22	62*
O=C(CSc1nnc(NC2CCCCC2)s1)Nc1ccc2c(c1)C(=O)c1ccccc1C2=O	19	46*	1	4	9
Cn1nc2c(c1C(=O)N1CCCC(C(=O)c3cc(F)ccc3F)C1)CCCC2 (stereo not drawn)	-5	0	-2	-2	-2
O=C1c2cccc3cccc(c23)C(=O)N1/N=C/c1ccc(O)cc1O	2	6	-3	0	-8
N#Cc1c(-c2ccccc2)cc(C2CC2)nc1SCC(=O)O	14	1	2	3	-4
O=C(COc1ccc2c(-c3ccccc3)cc(=O)oc2c1)N[C@H](Cc1c[nH]c2ccccc12)C(=O)O	40*	6	-1	-1	12
CCn1c(SCC(=O)O)nnc1-c1cc2c(C)nn(-c3ccccc3)c2s1	27	-1	1	1	2
O=C(C[C@H]1C[C@H](C(=O)N2CCCCC2)[C@@]2(CCc3ccccc3)c3[nH]c4cc(-c5ccco5)ccc4c3CCN2C1=O)NCc1ccco1	22	51*	1	1	-7
Cc1cc(N2CCN(C(=O)OC(C)(C)C)C[C@H]2C)ccc1N1CC[C@@H](O)C1	0	/	/	/	/
COc1ccccc1/C=C/C(=O)c1ccc(Cl)cc1	0	0	-2	2	-13
CCNc1ccc(Br)cc(C(=O)/C=C/c2c(Cl)cccc2Cl)c1=O	/	56*	6	43	16
C=CCN1C(=O)[C@@H](CC(=O)N2CCCC2)[C@]2(C(=O)OCC)CCCCC/C=C/12	5	/	/	/	/
Cc1ccccc1N1CCN(C(=O)CCn2nnc3ccccc32)CC1	3	/	/	/	/
SMILES	rCAG binder	NadD inh	STEP block	LMPTP inh	Scp1 inh
O=[N+]([O-])c1cc(CN2CCOCC2)c2cccnc2c1O	/	/	/	/	66*
Cc1[nH]n(-c2ccccc2)c(=S)c1C=Nc1ccc([N+](=O)[O-])cc1	5	13	-4	-2	74*
O=C(c1cc(F)ccc1F)N1CCCC(c2nc(-c3cccs3)no2)C1 (stereo not drawn)	1	/	/	/	/
CCCCNC(=O)c1onc(CSc2ccccc2)c1C(=O)O	11	-1	3	-2	-9
O=C(CSc1nc2ccccc2c(=O)n1-c1ccc(F)cc1)Nc1ccc(C(=O)O)cc1	8	-2	1	-2	-16
Cc1ccc2sc(NNC(=O)c3cc(-c4cccs4)nc4ccccc34)nc2c1C	19	/	/	/	/
O=C(NCc1ccccc1Br)c1cccc2c1C(=O)c1ccc(N3CCC(Cc4ccccc4)CC3)cc1S2(=O)=O	/	33*	-1	3	-11
O=C1C=C(NCCc2cc(Br)c(O)c(Br)c2)C(=O)c2ncccc21	12	22	46*	21	34
CCn1cc(C(=O)O)c(=O)c2cc(F)c(N3CCN(C(=S)NC(=O)c4ccc(OC)cc4)CC3)cc21	2	15	7	67*	-9
Cc1c(OC(C)C(=O)NC(Cc2c[nH]c3ccc(O)cc23)C(=O)O)ccc2c1oc(=O)c1ccccc12 (stereo not drawn)	58*	3	7	5	20
CCn1cc(C(=O)O)c(=O)c2cc(F)c(N3CCN(C(=O)Nc4ccccc4)CC3)cc21	-1	9	-1	51*	-10
Cc1ccc2nc3c(cc(C(=O)NCc4ccccc4)c(=N)n3CCCn3ccnc3)c(=O)n2c1	4	4	0	57*	2
COCCOC(=O)c1[nH]c2c(c1C)C(=O)CC(c1ccccc1)C2 (stereo not drawn)	/	5	2	0	-2
CN(Cc1ccccc1)S(=O)(=O)c1nnc(NC(=O)c2ccccc2)s1	16	6	0	-1	-11
O=C1CC(N2CCCN(Cc3ccccc3)CC2)=NC(=O)N1c1ccc(Br)cc1	7	/	/	/	/
O=C(O)c1ccc2c(c1)[C@@H]1C=CC[C@@H]1[C@H](c1ccccn1)N2	82*	10	31	2	47
O=C(Nc1nc2ccsc2c(=O)s1)c1ccco1	-1	-9	8	0	54*
C=C(C)C(=O)Nc1cccc(C2=NOC3(C2)C[C@@H](C(N)=O)N(C(=O)c2ccc(OC)cc2)C3)c1 (stereo partly drawn)	/	-10	13	2	99*
CCN1CCC2(CC1)N=C(c1ccc(F)cc1)C(=S)N2C(=O)c1ccc(C(C)(C)C)cc1	-2	-1	56*	-1	6
CC1=C2N=C(N)N(Cc3ccccc3)C(Cc3ccccc3)C2n2c(=O)n(-c3ccccc3)c(=O)n2C1 (stereo not drawn)	15	/	/	/	/
Cc1ccccc1Cn1cc(COC(=O)Nc2ccc(F)cc2)nn1	9	/	/	/	/
CCNC(=O)N(C)[C@H]1C[C@H]2c3[nH]c4c(-c5ccccc5)cccc4c3CCN2C(=O)[C@H]1[C@H](C)O	4	/	/	/	/
COc1ccc(-n2nc(C(=O)NCC(=O)NC(C)C)c3ccccc3c2=O)cc1Cl	5	-1	0	-1	5

Screens from PubChem BioAssay.
